Data from PMC3776227 (Biochemical Pharmacology, 2013).

Legend:
[1] = molecular target: α1β2 GABAA receptors (Rattus norvegicus, UniProt P62813+P63138); assay: IGABA modulation, two-microelectrode voltage clamp, Xenopus oocytes, α1β2; format: cell-based
Procedure, shortened: (§1)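 Rat GABAA subunit cRNAs were injected into stage V–VI Xenopus oocytes (10–50 nl, about 300–3000 pg/nl): α1β1 at 3:1, other αβ pairs at 1:1, and γ2S-containing receptors at α:β:γ 1:1:10. Oocytes were kept 24–48 h at 18 °C in ND96 with penicillin/streptomycin. Two-electrode voltage clamp was run at −70 mV in HEPES-buffered bath (pH 7,4).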

[2] = system: GABAA receptors; assay: Direct activation of GABAA receptors in the absence of GABA; format: cell-based, rat; details: up to 300 μM, no GABA
[3] = molecular target: α5β2 GABAA receptors (Rattus norvegicus, UniProt P19969+P63138); assay: IGABA modulation, two-microelectrode voltage clamp, Xenopus oocytes, α5β2; format: cell-based
Procedure, shortened: as §1

[4] = molecular target: α1β2γ2S GABAA receptors (Rattus norvegicus, UniProt P62813+P63138); details: piperine data taken from the literature; cited from earlier work
[5] = system: C57BL/6N mice; assay: Open Field Test; format: in vivo
Procedure, shortened: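 Male C57BL/6N mice (3–6 months) were dosed i.p. with test compound or vehicle (saline, 10% DMSO, 3% Tween 80, pH 7.4) 30 min before testing. Ambulation was tracked by infrared for 10 min in a 50 × 50 × 50 cm box at 150 lx, starting in the centre. Zones: border ≤8 cm from wall, centre 20 × 20 cm. ≥8 mice; ANOVA with Bonferroni.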

[6] = system: C57BL/6N mice; assay: Elevated Plus Maze Test; format: in vivo
Procedure, shortened: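 Test compound or vehicle (saline, 10% DMSO, 3% Tween 80, pH 7.4) was injected i.p. into male C57BL/6N mice (3–6 months) 30 min before a 5-min elevated plus maze trial. The maze stood 1 m high with 30 × 5 cm arms and 20 cm closed-arm walls, lit at 180 lx. Mice started in the centre facing an open arm; scoring was automated by video. ≥9 mice; ANOVA with Bonferroni.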

[7] = molecular target: α1β1 GABAA receptors (Rattus norvegicus, UniProt P15431+P62813); assay: IGABA modulation, two-microelectrode voltage clamp, Xenopus oocytes, α1β1; format: cell-based
Procedure, shortened: as §1

[8] = molecular target: α1β3 GABAA receptors (Rattus norvegicus, UniProt P62813+P63079); assay: IGABA modulation, two-microelectrode voltage clamp, Xenopus oocytes, α1β3; format: cell-based
Procedure, shortened: as §1

[9] = system: C57BL/6N mice; assay: Measurement of body temperature; format: in vivo; details: 3 h after injection, control 36.10 ± 0.10 °C
[10] = system: C57BL/6N mice; assay: Seizure threshold, pentylentetrazole; format: in vivo; details: for Seizure threshold (PTZ dose): 30 min before PTZ, control 39.4 ± 2.8
[11] = molecular target: T1, α3β2 GABAA receptors (Rattus norvegicus, UniProt P20236+P63138); assay: IGABA modulation, two-microelectrode voltage clamp, Xenopus oocytes, α3β2; format: cell-based
Procedure, shortened: as §1

[12] = molecular target: T1, α3β2 GABAA receptors; assay: Shift of the GABA concentration-response curve by 100 μM compound; format: cell-based; details: enhancement not significant (p > 0.05)
[13] = molecular target: α2β2 GABAA receptors (Rattus norvegicus, UniProt P23576+P63138); assay: IGABA modulation, two-microelectrode voltage clamp, Xenopus oocytes, α2β2; format: cell-based
Procedure, shortened: as §1

[14] = molecular target: TRPV1 channels (Rattus norvegicus, UniProt O35433); assay: TRPV1 activation, two-microelectrode voltage clamp, Xenopus oocytes; format: cell-based
Procedure, shortened: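 Rat TRPV1 cRNA was injected into Xenopus oocytes, which were stored 24–48 h at 18 °C. Two-electrode voltage clamp was run at −60 mV. Test compound (3–300 μM) was applied by fast perfusion. Peak inward current was normalised to a preceding 300 μM control response to the parent test compound in the same cell. Hill fit; n = 3–10 cells.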

[15] = read-out: Maximum stimulation of IGABA at EC3–7

Sequence of α1β2 GABAA receptors (P62813 28-455): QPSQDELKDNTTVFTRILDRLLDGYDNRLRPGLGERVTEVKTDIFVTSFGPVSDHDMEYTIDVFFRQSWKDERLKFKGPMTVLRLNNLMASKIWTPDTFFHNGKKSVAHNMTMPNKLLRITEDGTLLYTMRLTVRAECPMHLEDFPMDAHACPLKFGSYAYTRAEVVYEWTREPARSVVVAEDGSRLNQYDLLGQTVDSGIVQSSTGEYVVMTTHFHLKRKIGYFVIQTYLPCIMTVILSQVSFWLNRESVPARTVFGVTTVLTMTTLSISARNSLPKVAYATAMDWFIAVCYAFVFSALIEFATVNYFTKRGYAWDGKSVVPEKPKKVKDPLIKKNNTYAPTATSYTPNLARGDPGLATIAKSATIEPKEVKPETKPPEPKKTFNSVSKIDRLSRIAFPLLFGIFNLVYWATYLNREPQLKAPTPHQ
Sequence of α1β2 GABAA receptors (P63138 25-474 limits assumed): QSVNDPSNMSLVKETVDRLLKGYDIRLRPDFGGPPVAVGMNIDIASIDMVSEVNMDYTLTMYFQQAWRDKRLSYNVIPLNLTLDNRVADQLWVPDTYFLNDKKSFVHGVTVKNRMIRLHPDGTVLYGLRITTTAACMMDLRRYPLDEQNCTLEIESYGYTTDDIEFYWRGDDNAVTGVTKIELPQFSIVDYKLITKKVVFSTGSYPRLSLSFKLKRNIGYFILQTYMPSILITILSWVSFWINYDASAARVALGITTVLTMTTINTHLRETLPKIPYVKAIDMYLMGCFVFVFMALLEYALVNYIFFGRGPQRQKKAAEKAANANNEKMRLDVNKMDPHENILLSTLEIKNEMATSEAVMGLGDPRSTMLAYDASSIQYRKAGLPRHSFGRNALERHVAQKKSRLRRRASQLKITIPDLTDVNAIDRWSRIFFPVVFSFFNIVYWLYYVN
Sequence of α1β3 GABAA receptors (P62813 28-455): as the sequence (P62813 28-455) above
Sequence of α1β3 GABAA receptors (P63079 26-473): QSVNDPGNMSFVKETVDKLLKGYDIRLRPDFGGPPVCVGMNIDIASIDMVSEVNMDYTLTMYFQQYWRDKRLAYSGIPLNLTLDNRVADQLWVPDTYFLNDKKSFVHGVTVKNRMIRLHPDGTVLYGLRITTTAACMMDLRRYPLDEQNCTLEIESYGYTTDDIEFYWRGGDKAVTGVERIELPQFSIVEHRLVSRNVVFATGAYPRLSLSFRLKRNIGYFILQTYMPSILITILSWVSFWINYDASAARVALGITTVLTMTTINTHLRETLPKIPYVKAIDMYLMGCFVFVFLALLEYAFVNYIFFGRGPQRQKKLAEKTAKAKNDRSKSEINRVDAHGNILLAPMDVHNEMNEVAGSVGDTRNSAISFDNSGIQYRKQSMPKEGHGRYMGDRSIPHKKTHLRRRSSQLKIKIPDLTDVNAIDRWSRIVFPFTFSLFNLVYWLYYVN
Sequence of α1β1 GABAA receptors (P62813 28-455): as the sequence (P62813 28-455) above
Sequence of α1β1 GABAA receptors (P15431 26-474): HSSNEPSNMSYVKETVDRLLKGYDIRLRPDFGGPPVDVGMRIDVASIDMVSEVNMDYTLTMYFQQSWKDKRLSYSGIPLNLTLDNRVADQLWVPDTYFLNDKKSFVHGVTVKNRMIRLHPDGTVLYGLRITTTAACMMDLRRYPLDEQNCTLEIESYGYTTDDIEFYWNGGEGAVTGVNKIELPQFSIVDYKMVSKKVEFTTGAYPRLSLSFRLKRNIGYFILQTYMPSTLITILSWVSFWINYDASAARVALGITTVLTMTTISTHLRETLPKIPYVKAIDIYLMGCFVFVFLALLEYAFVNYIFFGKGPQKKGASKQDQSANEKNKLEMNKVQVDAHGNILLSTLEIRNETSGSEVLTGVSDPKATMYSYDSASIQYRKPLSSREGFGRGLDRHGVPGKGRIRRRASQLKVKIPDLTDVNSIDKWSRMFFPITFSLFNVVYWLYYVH
T1 sequence (P20236 29-493): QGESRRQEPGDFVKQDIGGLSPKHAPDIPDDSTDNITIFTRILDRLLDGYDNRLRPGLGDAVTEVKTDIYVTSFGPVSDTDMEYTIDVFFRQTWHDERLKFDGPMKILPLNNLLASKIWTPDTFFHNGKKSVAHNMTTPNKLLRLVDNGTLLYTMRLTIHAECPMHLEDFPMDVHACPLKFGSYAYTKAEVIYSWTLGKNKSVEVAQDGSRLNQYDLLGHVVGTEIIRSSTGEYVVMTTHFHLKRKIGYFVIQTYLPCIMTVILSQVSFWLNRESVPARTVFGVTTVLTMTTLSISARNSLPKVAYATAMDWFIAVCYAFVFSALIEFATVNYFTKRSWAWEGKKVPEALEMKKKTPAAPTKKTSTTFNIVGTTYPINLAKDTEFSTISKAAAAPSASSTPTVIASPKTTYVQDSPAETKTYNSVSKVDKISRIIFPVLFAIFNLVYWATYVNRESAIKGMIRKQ
T1 sequence (P63138 25-474 limits assumed): as the sequence (P63138 25-474 limits assumed) above
Sequence of α5β2 GABAA receptors (P19969 26-464): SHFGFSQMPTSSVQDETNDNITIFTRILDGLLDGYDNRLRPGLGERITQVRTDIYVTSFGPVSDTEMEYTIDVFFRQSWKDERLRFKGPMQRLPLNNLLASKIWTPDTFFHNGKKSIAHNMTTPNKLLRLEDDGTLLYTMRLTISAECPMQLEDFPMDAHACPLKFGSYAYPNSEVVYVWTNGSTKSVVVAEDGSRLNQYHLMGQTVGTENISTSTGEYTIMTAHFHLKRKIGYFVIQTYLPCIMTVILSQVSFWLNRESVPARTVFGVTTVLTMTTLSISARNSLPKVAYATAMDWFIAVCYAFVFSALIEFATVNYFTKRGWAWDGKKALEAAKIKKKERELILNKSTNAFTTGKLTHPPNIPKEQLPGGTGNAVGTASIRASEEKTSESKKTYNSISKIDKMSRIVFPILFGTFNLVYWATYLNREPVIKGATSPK
Sequence of α5β2 GABAA receptors (P63138 25-474 limits assumed): as the sequence (P63138 25-474 limits assumed) above
Sequence of α2β2 GABAA receptors (P23576 29-451): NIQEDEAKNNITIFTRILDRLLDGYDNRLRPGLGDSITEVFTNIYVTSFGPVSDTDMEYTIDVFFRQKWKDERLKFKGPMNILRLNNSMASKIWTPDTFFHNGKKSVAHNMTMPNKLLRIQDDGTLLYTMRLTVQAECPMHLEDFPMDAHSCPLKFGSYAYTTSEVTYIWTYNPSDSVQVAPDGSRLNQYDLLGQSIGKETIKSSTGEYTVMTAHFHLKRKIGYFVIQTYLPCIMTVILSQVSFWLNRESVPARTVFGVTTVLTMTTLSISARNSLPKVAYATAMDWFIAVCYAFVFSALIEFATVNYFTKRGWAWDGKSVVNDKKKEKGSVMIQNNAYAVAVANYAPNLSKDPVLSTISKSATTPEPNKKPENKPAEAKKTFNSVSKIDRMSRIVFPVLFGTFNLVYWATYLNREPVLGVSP
Sequence of α2β2 GABAA receptors (P63138 25-474 limits assumed): as the sequence (P63138 25-474 limits assumed) above
Sequence of TRPV1 channels (O35433 whole entry, the tested form may be a part): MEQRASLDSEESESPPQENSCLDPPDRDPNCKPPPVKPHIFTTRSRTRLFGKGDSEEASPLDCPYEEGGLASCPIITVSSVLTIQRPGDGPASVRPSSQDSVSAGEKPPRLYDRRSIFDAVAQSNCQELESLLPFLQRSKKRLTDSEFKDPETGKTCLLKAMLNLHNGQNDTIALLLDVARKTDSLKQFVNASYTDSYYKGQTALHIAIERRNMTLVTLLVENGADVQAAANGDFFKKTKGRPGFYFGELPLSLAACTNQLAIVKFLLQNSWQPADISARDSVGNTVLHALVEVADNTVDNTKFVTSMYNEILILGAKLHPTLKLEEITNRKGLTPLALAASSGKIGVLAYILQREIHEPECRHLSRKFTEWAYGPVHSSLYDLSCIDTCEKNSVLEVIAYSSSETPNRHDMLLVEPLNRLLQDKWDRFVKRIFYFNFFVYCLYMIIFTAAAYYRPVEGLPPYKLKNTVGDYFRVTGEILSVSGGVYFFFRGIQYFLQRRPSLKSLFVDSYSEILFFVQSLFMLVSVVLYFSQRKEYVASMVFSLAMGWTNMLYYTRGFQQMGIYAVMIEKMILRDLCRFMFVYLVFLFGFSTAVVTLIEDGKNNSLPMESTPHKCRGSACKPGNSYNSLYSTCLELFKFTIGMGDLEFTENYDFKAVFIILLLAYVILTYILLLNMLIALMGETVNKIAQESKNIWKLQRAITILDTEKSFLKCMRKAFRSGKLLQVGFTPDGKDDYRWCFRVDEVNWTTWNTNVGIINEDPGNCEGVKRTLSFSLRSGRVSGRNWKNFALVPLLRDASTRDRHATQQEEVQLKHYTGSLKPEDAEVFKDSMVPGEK
Sequence of α1β2γ2S GABAA receptors (P62813 28-455): as the sequence (P62813 28-455) above
Sequence of α1β2γ2S GABAA receptors (P63138 25-474 limits assumed): as the sequence (P63138 25-474 limits assumed) above
Sequence of α1β2γ2S GABAA receptors (P18508 39-466 partner): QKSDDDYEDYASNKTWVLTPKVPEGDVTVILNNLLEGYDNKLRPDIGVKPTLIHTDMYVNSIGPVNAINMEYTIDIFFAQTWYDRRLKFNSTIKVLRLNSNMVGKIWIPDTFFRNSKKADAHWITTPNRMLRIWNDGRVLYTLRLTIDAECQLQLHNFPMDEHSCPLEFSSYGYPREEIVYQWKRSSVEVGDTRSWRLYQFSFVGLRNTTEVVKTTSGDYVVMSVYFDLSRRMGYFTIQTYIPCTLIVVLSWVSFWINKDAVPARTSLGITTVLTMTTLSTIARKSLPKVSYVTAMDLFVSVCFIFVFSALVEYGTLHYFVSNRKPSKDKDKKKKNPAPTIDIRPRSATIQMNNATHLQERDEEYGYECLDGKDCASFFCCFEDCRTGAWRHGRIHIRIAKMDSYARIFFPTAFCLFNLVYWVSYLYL

EC50 [1]: 50 ± 7.9 µM
Emax [1, 15]: 271 ± 36%
Hill coefficient (nH) ([1]; α1β2, GABA EC3–7): 1.5 ± 0.3
EC50 [3]: 47.5 ± 17.9 µM
Emax [3, 15]: 136 ± 22%
Hill coefficient (nH) ([3]; α5β2, GABA EC3–7): 1.7 ± 0.4
EC50 [7]: 57.6 ± 4.2 µM
Emax [7, 15]: 171 ± 22%
Hill coefficient (nH) ([7]; α1β1, GABA EC3–7): 1.4 ± 0.2
EC50 [8]: 48.3 ± 7.3 µM
Emax [8, 15]: 332 ± 64%
Hill coefficient (nH) ([8]; α1β3, GABA EC3–7): 1.5 ± 0.3
Body temperature ([9]; 10 mg/kg bodyweight i.p.): 34.86 ± 0.29 °C
Body temperature ([9]; 30 mg/kg bodyweight i.p.): 30.37 ± 0.84 °C
EC50 [11]: 59.6 ± 12.3 µM
Emax [11, 15]: 375 ± 51%
Hill coefficient (nH) ([11]; α3β2, GABA EC3–7): 1.4 ± 0.2
IGABA,max in the presence of compound [12]: 123 ± 3%
EC50 [13]: 42.8 ± 17.6 µM
Emax [13, 15]: 248 ± 48%
Hill coefficient (nH) ([13]; α2β2, GABA EC3–7): 1.9 ± 0.5
EC50 [14]: 33.3 ± 0.1 µM
Hill coefficient of TRPV1 activation ([14]; 3–300 μM): 4.1 ± 0.1
Activation of TRPV1 receptors (inward currents) ([14]; oocytes expressing TRPV1, up to 300 μM): induced marked inward currents
SMILES: O=C(/C=C/C=C/c1ccc2c(c1)OCO2)N1CCCCC1 [Piperine, 1-piperoylpiperidine]
Activation of GABAA receptors in the absence of GABA [2]: Neither piperine nor SCT-66 (up to 300 μM) activated GABAA receptors
EC50 [4]: 52.4 ± 9.4 µM
IGABA,max [4]: 302 ± 27%
Total distance travelled (OF) ([5]; 30 mg/kg bodyweight i.p., 30 min before test, 10 min test, control 39.3 ± 1.9 m): 21.0 ± 3.7 m
Reduction of ambulation compared to control (OF) ([5]; 30 mg/kg i.p.): approximately 50%
Doses with significant reduction of ambulation (OF) ([5]; i.p., 30 min before test): ≥ 3 mg/kg bodyweight
Time spent in the open arms (OA) in % of total time (EPM) ([6]; 0.1 mg/kg bodyweight i.p., vs saline-treated control): did not significantly differ
Time spent in the open arms (OA) in % of total time (EPM) ([6]; 0.3 mg/kg bodyweight i.p., 30 min before test, control 28.6 ± 2.1%): 43.0 ± 4.2%
Effect on ambulation (EPM total distance) ([6]; 1 mg/kg bodyweight i.p.): significantly reduced ambulation
Time spent in the open arms (OA) in % of total time (EPM) ([6]; 1 mg/kg bodyweight i.p., 30 min before test, control 28.6 ± 2.1%): 45.7 ± 6.3%
Number of closed arm (CA) entries (EPM) ([6]; doses ≥0.3 mg/kg bodyweight i.p.): dropped significantly
Seizure threshold (PTZ dose) ([10]; 3 mg/kg bodyweight i.p.): 46.2 ± 5.4 mg/kg bodyweight PTZ
Seizure threshold (PTZ dose) ([10]; 30 mg/kg bodyweight i.p.): 30.3 ± 3.4 mg/kg bodyweight PTZ
Effect on seizure threshold ([10]; doses below 3 mg/kg bodyweight i.p.): did not affect seizure threshold
Vasodilatory effects during PTZ tail-vein infusion ([10]; doses of 10–30 mg/kg, data not shown): observed vasodilatory effects
